PMC9321963 (Birth Defects Research, 2022)
Where “and” joins values, the source holds several entries; their conditions need not be identical. Identical values can stand only once.

Legend:
[1] = Toxicokinetics, rabbit DRF EFD study; conditions: female, in vivo
[2] = Toxicokinetics, rat main EFD study; type: in vivo; conditions: for Tmax / AUC(0-t) / Cmax: female, Sprague-Dawley (Crl:CD SD), rat, plasma, po; for AUC(0-t) / Cmax: rat main EFD; for Cmax: C max
[3] = molecular target: T1, PI4Kα (Homo sapiens, UniProt P42356); experiment: ADP-Glo Kinase Assay, PI4Kα; type: biochemical
[4] = Toxicokinetics, rat investigative EFD study; type: in vivo; conditions: for Tmax / AUC(0-t) / Cmax: female, rat, plasma, po; for AUC(0-t) / Cmax: rat investigative EFD; for Cmax: C max
[5] = molecular target: PI4Kβ (Homo sapiens, UniProt Q9UBF8); conditions: chemoproteomic profiling, ref Paquet et al., [2017]; cited from earlier work
[6] = molecular target: PI3Kγ (Homo sapiens, UniProt P48736); experiment: ADP-Glo Kinase Assay, PI3Kγ; type: biochemical
[7] = system: pregnant rabbits; experiment: Rabbit EFD studies; type: in vivo
[8] = molecular target: T1, PI4Kα; conditions: chemoproteomic profiling, ref Paquet et al., [2017]; cited from earlier work
[9] = Rat investigative embryofetal developmental toxicity study; type: in vivo; conditions: female, Sprague-Dawley, rat, in vivo, oral
Outline: (§1)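 Crl:OFA SD naïve time-mated females, 25 per group (plug day = GD0), under GLP and ICH S5(R2). Oral daily doses of 20, 40 or 60 mg/kg/day were given GD6–GD17; an extra 60 mg/kg/day group was dosed only GD8–GD11 (diaphragm formation). Suspension vehicle: 20% w/w Kolliphor HS 15 / 50% w/w PEG 400 in water. CO2 euthanasia and necropsy on GD21. Maternal endpoints were recorded, plus fetal weight, external and visceral exams.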

[10] = system: pregnant rats; experiment: as above; type: in vivo; conditions: rat investigative EFD; for mean maternal body weight gain, % of controls: dosing and post dose periods
Outline: as §1

[11] = molecular target: TSF1 (Homo sapiens, UniProt O75716); experiment: ADP-Glo Kinase Assay, TSF1; type: biochemical
[12] = 2 mg/kg/day, 2 mg/kg/day oral, GD6
[13] = 2 mg/kg/day, 2 mg/kg/day oral, GD17
[14] = 6 mg/kg/day, 6 mg/kg/day oral, GD6
[15] = 6 mg/kg/day, 6 mg/kg/day oral, GD17
[16] = 20 mg/kg/day, 20 mg/kg/day oral, GD6
[17] = 20 mg/kg/day, 20 mg/kg/day oral, GD17
[18] = Sprague-Dawley (Crl: OFA SD), 40 mg/kg/day, 40 mg/kg/day oral, GD6
[19] = Sprague-Dawley (Crl: OFA SD), 40 mg/kg/day, 40 mg/kg/day oral, GD17
[20] = Sprague-Dawley, 20 mg/kg/day, 20 mg/kg/day oral, GD6
[21] = Sprague-Dawley, 20 mg/kg/day, 20 mg/kg/day oral, GD17
[22] = 60 mg/kg/day, only dosed GD8 to GD11

T1 sequence (P42356 whole entry): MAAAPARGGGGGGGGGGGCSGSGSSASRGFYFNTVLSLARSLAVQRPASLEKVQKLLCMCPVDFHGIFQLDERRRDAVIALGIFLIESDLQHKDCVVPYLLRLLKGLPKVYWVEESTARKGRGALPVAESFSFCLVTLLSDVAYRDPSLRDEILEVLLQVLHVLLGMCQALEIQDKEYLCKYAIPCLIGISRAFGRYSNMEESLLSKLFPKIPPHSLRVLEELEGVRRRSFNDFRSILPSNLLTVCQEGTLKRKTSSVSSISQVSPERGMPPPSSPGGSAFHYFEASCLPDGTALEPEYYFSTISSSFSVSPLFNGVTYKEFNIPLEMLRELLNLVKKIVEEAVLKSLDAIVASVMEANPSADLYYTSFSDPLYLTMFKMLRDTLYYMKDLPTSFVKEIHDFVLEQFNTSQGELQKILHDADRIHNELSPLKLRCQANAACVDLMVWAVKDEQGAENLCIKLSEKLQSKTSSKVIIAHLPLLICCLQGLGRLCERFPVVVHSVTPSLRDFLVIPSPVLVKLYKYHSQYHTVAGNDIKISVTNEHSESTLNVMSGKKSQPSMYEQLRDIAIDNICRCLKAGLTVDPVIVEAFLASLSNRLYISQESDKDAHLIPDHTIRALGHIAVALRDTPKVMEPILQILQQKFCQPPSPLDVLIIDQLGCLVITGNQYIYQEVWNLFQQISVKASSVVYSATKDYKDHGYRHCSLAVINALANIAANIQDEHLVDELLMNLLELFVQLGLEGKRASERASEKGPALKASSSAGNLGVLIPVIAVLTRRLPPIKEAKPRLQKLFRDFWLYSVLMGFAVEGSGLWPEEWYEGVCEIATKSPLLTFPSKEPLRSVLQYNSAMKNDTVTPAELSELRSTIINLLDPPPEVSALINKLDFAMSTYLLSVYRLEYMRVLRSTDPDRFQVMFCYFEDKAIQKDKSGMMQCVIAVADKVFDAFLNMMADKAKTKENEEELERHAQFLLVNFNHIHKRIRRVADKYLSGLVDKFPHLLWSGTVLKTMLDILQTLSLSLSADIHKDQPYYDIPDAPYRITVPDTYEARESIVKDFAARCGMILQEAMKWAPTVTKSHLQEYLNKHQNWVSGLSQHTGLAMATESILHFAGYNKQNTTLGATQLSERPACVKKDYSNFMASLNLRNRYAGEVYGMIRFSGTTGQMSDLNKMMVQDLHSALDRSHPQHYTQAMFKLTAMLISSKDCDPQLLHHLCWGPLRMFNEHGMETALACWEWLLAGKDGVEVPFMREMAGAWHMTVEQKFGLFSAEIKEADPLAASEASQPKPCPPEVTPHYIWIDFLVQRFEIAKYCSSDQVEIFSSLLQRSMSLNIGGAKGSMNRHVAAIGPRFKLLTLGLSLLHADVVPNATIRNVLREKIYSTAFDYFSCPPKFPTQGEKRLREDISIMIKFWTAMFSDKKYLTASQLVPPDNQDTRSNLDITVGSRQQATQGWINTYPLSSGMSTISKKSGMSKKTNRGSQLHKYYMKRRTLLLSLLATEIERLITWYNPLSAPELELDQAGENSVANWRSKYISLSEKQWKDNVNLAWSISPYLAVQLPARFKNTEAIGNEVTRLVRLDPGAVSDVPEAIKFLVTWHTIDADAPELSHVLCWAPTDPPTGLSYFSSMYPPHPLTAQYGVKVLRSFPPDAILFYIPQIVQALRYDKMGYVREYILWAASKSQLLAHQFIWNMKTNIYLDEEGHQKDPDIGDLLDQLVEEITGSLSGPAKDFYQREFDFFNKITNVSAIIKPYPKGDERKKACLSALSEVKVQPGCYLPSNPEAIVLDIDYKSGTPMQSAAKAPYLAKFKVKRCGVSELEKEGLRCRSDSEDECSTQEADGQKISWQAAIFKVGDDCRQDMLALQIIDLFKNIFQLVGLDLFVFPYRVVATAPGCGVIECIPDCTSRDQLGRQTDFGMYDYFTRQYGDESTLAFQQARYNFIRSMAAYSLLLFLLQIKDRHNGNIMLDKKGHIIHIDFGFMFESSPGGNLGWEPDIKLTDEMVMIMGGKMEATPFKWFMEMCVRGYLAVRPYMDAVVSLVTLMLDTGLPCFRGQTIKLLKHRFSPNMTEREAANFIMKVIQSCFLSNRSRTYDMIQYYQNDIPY
TSF1, sequence (O75716 whole entry): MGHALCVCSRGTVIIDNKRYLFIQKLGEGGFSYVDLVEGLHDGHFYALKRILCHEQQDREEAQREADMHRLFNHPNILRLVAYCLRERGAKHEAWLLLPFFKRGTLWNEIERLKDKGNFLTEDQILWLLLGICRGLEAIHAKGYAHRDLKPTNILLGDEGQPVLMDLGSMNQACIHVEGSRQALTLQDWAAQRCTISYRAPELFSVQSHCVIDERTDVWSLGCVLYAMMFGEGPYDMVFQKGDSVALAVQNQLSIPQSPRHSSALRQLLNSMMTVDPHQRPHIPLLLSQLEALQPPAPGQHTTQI
PI3Kγ, sequence (P48736 whole entry): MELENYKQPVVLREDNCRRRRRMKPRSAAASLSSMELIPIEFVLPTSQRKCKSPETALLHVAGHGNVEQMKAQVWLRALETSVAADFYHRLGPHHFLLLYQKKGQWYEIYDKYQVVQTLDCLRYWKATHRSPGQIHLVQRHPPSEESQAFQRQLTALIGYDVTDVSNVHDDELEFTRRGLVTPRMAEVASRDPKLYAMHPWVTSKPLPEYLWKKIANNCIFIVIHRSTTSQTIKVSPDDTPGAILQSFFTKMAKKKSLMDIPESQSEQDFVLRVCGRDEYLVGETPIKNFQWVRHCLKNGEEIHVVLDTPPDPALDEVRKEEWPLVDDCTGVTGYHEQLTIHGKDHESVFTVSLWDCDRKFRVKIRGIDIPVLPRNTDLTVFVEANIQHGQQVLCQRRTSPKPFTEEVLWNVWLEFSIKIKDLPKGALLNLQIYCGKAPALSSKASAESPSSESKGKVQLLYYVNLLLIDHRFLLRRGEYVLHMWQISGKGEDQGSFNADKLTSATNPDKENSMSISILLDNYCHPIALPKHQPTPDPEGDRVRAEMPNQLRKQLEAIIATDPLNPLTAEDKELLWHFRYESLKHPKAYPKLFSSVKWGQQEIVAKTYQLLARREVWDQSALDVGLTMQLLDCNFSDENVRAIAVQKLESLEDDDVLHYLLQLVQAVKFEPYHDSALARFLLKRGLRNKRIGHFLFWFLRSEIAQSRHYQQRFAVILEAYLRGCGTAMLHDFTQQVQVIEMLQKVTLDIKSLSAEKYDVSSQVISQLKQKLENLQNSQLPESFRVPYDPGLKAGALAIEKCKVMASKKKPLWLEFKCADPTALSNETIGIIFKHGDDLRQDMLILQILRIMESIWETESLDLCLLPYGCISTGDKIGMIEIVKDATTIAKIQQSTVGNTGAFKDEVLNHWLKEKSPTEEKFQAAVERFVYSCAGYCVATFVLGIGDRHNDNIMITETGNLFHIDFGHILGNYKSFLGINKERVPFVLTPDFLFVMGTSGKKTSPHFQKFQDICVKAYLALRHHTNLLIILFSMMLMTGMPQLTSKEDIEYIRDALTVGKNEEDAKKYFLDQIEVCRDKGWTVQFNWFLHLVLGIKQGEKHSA
PI4Kβ, sequence (Q9UBF8 whole entry): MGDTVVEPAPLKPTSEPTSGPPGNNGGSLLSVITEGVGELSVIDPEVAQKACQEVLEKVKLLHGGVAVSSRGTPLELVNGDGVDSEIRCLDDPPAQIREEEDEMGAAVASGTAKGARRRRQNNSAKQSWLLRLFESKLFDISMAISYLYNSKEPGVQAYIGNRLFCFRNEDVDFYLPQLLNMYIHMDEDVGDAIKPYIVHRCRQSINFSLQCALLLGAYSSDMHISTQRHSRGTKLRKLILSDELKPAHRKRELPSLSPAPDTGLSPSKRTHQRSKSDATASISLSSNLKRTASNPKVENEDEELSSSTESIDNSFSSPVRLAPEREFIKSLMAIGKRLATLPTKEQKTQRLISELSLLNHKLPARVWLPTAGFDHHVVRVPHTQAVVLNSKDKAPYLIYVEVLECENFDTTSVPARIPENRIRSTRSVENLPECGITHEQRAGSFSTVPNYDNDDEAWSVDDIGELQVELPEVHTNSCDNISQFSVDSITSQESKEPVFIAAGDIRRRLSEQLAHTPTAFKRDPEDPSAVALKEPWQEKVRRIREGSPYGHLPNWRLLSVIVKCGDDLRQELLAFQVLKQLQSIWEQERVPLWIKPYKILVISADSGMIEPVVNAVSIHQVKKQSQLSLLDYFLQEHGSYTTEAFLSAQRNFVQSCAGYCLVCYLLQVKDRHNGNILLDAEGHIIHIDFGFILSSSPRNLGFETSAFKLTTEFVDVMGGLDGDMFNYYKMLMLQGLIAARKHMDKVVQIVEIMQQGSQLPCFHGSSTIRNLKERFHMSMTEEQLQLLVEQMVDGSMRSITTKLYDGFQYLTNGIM

## CS(=O)(=O)c1ccc(-c2cnc(N)c(-c3ccc(C(F)(F)F)nc3)c2)cc1 [MMV390048]
[1]; 1 mg/kg/day
  AUC(0-t): 3750 ng·h/mL
  Cmax: 267 ng/mL
  Tmax: 2 h
[1]; 3 mg/kg/day
  AUC(0-t): 14900 ng·h/mL
  Cmax: 857 ng/mL
  Tmax: 4 h
[1]; 10 mg/kg/day
  AUC(0-t): 64500 ng·h/mL
  Cmax: 3790 ng/mL
  Tmax: 4 h
[2]; 2 mg/kg/day
  Tmax: 2 h
[2]; [12]
  AUC(0-t): 3750 ng·h/mL
  Cmax: 680 ng/mL
[2]; [13]
  AUC(0-t): 3770 ng·h/mL
  Cmax: 681 ng/mL
[2]; 6 mg/kg/day
  Tmax: 2 h
[2]; [14]
  AUC(0-t): 19600 ng·h/mL
  Cmax: 1380 ng/mL
[2]; [15]
  AUC(0-t): 21400 ng·h/mL
  Cmax: 1600 ng/mL
[2]; 20 mg/kg/day
  Tmax: 4 h
[2]; [16]
  AUC(0-t): 70000 ng·h/mL
  Cmax: 4950 ng/mL
[2]; [17]
  AUC(0-t): 74400 ng·h/mL
  Cmax: 5190 ng/mL
[2]; rat EFD main KIT, GD17, 20 mg/kg, 4 hr post dose
  Maximum exposure (free): 2 μM/L
[3]
  IC50: 18.7 µM
[4]; Sprague-Dawley (Crl: OFA SD), 40 mg/kg/day
  Tmax: 7 h
[4]; [18]
  AUC(0-t): 213000 ng·h/mL
  Cmax: 11300 ng/mL
[4]; [19]
  AUC(0-t): 310000 ng·h/mL
  Cmax: 17100 ng/mL
[4]; Sprague-Dawley, 20 mg/kg/day
  Tmax: 7 h
[4]; [20]
  AUC(0-t): 92900 ng·h/mL
  Cmax: 5230 ng/mL
[4]; [21]
  AUC(0-t): 134000 ng·h/mL
  Cmax: 7550 ng/mL
[4]; rat investigational EFD CRL, GD17, 40 mg/kg, 7 hr post dose
  Maximum exposure (free): 6.5 μM/L
[5]
  binding to human PI4Kβ: no binding
[6]
  IC50: 4.3 µM
[7]
  embryofetal developmental toxicity signals: no signals of concern
[8]
  binding to human PI4Kα: no binding
[9]
  NOAEL: 20 mg/kg/day
[10]
  NOAEL for developmental toxicity: not established
[10]; 20 mg/kg/day GD6-GD17
  Blood vessels AARS, fetuses with malformation/total fetuses examined: 2/280
  Blood vessels AARS, litters with malformation/total litters examined: 2/24
  Blood vessels ADA, fetuses with malformation/total fetuses examined: 4/280
  Blood vessels ADA, litters with malformation/total litters examined: 3/24
  Blood vessels IAA, fetuses with malformation/total fetuses examined: 2/280
  Blood vessels IAA, litters with malformation/total litters examined: 2/24
  Blood vessels NPT, fetuses with malformation/total fetuses examined: 1/280
  Blood vessels NPT, litters with malformation/total litters examined: 1/24
  Edema, fetuses with malformation/total fetuses examined: 1/280
  Edema, litters with malformation/total litters examined: 1/24
  Female with viable fetuses: 24/24
  Fetal BW % from CTL: −10%
  Heart VSD, fetuses with malformation/total fetuses examined: 1/280
  Heart VSD, litters with malformation/total litters examined: 1/24
  Hernias, fetuses with malformation/total fetuses examined: 35/280
  Hernias, litters with malformation/total litters examined: 16/24
  Postimplantation loss (%): 9.6%
[10]; 40 mg/kg/day
  females with no viable fetuses, number: 6 females
  mean maternal body weight gain, % of controls: 41 % of controls
[10]; 40 mg/kg/day GD6-GD17
  Blood vessels AARS, fetuses with malformation/total fetuses examined: 8/97
  Blood vessels AARS, litters with malformation/total litters examined: 8/16
  Blood vessels ADA, fetuses with malformation/total fetuses examined: 9/97
  Blood vessels ADA, litters with malformation/total litters examined: 7/16
  Blood vessels IAA, fetuses with malformation/total fetuses examined: 4/97
  Blood vessels IAA, litters with malformation/total litters examined: 4/16
  Blood vessels NPT, fetuses with malformation/total fetuses examined: 9/97
  Blood vessels NPT, litters with malformation/total litters examined: 6/16
  Edema, fetuses with malformation/total fetuses examined: 1/97
  Edema, litters with malformation/total litters examined: 1/16
  Female with viable fetuses: 16/22
  Fetal BW % from CTL: −24%
  Heart Thick VW, fetuses with malformation/total fetuses examined: 1/97
  Heart Thick VW, litters with malformation/total litters examined: 1/16
  Heart VSD, fetuses with malformation/total fetuses examined: 21/97
  Heart VSD, litters with malformation/total litters examined: 8/16
  Hernias, fetuses with malformation/total fetuses examined: 63/97
  Hernias, litters with malformation/total litters examined: 15/16
  Postimplantation loss (%): 66.45%
[10]; 60 mg/kg/day
  females with no viable fetuses, number: 11 females
  mean maternal body weight gain, % of controls: 49 % of controls
[10]; [22]
  Blood vessels AARS, fetuses with malformation/total fetuses examined: 12/65
  Blood vessels AARS, litters with malformation/total litters examined: 12/14
  Blood vessels ADA, fetuses with malformation/total fetuses examined: 10/65
  Blood vessels ADA, litters with malformation/total litters examined: 6/14
  Blood vessels IAA, fetuses with malformation/total fetuses examined: 1/65
  Blood vessels IAA, litters with malformation/total litters examined: 1/14
  Blood vessels NPT, fetuses with malformation/total fetuses examined: 10/65
  Blood vessels NPT, litters with malformation/total litters examined: 6/14
  Edema, fetuses with malformation/total fetuses examined: 2/65
  Edema, litters with malformation/total litters examined: 1/14
  Female with viable fetuses: 14/25
  Fetal BW % from CTL: −26%
  Heart Thick VW, fetuses with malformation/total fetuses examined: 3/65
  Heart Thick VW, litters with malformation/total litters examined: 3/14
  Hernias, fetuses with malformation/total fetuses examined: 31/65
  Hernias, litters with malformation/total litters examined: 11/14
  Postimplantation loss (%): 79.22% and 79.2%
[11]
  IC50: 7.3 µM
